ChEMBL document CHEMBL1152452, “Modifications incorporated in CpG motifs of oligodeoxynucleotides lead to antagonist activity of toll-like receptors 7 and 9” (2009)
Active and inactive are the calls of the source. The calls are words filed in the database; no cut-off is given here.

Experiments:
[1] = system: J774; assay: Activation of NF-kappaB in mouse J774 cells at 2.5 ug/ml after 1 hr by EMSA; type: cell-based
Outline: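 Murine J774 macrophages in DMEM with 10% FBS and antibiotics, plated at 5×10^6 cells/well. ODNs were given alone or together for 1 h. For inhibition, the agonist ODN at 0.5 μg/mL was co-incubated with the modified ODN at 2.5 μg/mL. Nuclear extracts were resolved by EMSA on native polyacrylamide gels and read by autoradiography.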

[2] = system: J774; assay: Inhibition of 5'-CTATCTGACGTTCTCTGT-3'-activated NF-kappaB activity in mouse J774 cells at 2.5 ug/ml after 1 hr by EMSA; type: cell-based
Outline: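 J774 murine macrophages were grown in DMEM with 10% FBS and antibiotics, plated at 5 × 10^6 cells/well, and co-incubated for 1 h with the agonist ODN (0.5 µg/mL) and test ODN (2.5 µg/mL). Nuclear extracts were prepared and NF-κB binding was analysed by EMSA on native polyacrylamide gels with autoradiography.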

[3] = molecular target: T1, Toll-like receptor 9 (Mus musculus) (UniProt Q9EQU3); assay: Activation of mouse TLR9 expressed in HEK293 cells assessed as NF-kappaB level at 0.1 ug/mL after 18 hrs by reporter gene assay; type: cell-based
T1 sequence (whole entry): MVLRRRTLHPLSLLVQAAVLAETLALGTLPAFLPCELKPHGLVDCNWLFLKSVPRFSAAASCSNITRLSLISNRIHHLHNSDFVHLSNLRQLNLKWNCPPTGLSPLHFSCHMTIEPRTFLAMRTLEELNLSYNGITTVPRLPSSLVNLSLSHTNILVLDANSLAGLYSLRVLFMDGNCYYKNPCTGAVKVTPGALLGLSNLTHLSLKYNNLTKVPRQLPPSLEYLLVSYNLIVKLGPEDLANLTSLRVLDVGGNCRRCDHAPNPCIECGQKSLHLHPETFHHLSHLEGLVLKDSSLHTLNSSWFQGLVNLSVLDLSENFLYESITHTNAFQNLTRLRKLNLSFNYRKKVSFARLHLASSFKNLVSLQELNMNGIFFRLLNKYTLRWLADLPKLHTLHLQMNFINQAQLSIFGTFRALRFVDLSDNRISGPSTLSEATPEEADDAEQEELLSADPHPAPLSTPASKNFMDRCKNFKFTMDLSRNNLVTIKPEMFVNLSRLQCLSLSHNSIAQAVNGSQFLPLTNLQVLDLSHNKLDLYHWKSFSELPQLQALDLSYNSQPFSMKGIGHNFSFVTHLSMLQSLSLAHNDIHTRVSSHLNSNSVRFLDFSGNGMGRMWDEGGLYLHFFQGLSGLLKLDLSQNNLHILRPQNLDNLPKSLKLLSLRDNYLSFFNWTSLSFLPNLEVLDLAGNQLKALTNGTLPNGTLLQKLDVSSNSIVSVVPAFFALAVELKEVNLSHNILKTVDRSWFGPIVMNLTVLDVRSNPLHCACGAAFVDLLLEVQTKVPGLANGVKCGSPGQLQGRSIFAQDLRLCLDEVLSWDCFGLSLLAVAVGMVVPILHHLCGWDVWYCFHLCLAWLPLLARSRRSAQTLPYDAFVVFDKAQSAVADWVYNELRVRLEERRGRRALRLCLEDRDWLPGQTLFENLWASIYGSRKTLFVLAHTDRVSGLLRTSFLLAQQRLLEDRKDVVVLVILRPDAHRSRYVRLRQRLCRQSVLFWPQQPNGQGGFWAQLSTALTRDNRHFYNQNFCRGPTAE
Outline: (§1)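 HEK293 cells stably expressing mouse TLR9 were transiently transfected with a SEAP reporter for 6 h, then stimulated with ODN at 0.1, 0.3 or 1 μg/mL for 18 h. Reporter expression is given as fold change in NF-κB activity over medium. Representative of two independent experiments.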

[4] = molecular target: T1, Toll-like receptor 9 (Mus musculus); assay: Activation of mouse TLR9 expressed in HEK293 cells assessed as NF-kappaB level at 0.3 ug/mL after 18 hrs by reporter gene assay; type: cell-based; outline: as §1
[5] = molecular target: T1, Toll-like receptor 9 (Mus musculus); assay: Activation of mouse TLR9 expressed in HEK293 cells assessed as NF-kappaB level at 1 ug/mL after 18 hrs by reporter gene assay; type: cell-based; outline: as §1
[6] = system: Splenocyte; assay: Immunostimulatory activity in C57BL/6 mouse splenocytes assessed as induction of IL12 secretion at 2 to 10 ug/ml after 24 hrs by sandwich ELISA; type: functional, cell-based
Outline: (§2)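 C57BL/6 splenocytes (mice 5–8 weeks) at 5 × 10^6 cells/mL in RPMI complete medium. ODNs dissolved in PBS were added and the cells incubated at 37 °C for 24 h. Supernatant IL-12 or IL-6 was measured by sandwich ELISA. Runs were done two or three times, in duplicate per concentration.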

[7] = system: Splenocyte; assay: Immunostimulatory activity in C57BL/6 mouse splenocytes assessed as induction of IL6 secretion at 2 to 10 ug/ml after 24 hrs by sandwich ELISA; type: functional, cell-based; outline: as §2
[8] = system: Mus musculus; assay: Immunostimulatory activity in C57BL/6 mouse assessed as inhibition of 5'-CTATCTGACGTTCTCTGT-3'-induced MIP-1alpha production in serum at 2 mg/kg, sc administered 24 hrs prior to 5'-CTATCTGACGTTCTCTGT-3' challenge measured after 2 hrs by Luminex multiplex assay; type: functional, organism-based; parameters: dose 2 mg/kg
Outline: (§3)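 C57BL/6 mice received 2 mg/kg ODN sc in one flank. After 24 h, the TLR9 agonist ODN was given at 0.5 mg/kg sc in the opposite flank. Blood was drawn 2 h later and serum cytokines/chemokines were quantified by Luminex multiplex assay. Percent inhibition was taken against the agonist alone. Representative of three experiments.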

[9] = system: Mus musculus; assay: Immunostimulatory activity in C57BL/6 mouse assessed as inhibition of 5'-CTATCTGACGTTCTCTGT-3'-induced TNFalpha production in serum at 2 mg/kg, sc administered 24 hrs prior to 5'-CTATCTGACGTTCTCTGT-3' challenge measured after 2 hrs by Luminex multiplex assay; type: functional, organism-based; parameters: dose 2 mg/kg; outline: as §3
[10] = system: Mus musculus; assay: Immunostimulatory activity in C57BL/6 mouse assessed as inhibition of 5'-CTATCTGACGTTCTCTGT-3'-induced IL10 production in serum at 2 mg/kg, sc administered 24 hrs prior to 5'-CTATCTGACGTTCTCTGT-3' challenge measured after 2 hrs by Luminex multiplex assay; type: functional, organism-based; parameters: dose 2 mg/kg; outline: as §3
[11] = system: Mus musculus; assay: Immunostimulatory activity in C57BL/6 mouse assessed as inhibition of 5'-CTATCTGACGTTCTCTGT-3'-induced MCP1 production in serum at 2 mg/kg, sc administered 24 hrs prior to 5'-CTATCTGACGTTCTCTGT-3' challenge measured after 2 hrs by Luminex multiplex assay; type: functional, organism-based; parameters: dose 2 mg/kg; outline: as §3
[12] = system: Mus musculus; assay: Immunostimulatory activity in C57BL/6 mouse assessed as inhibition of 5'-CTATCTGACGTTCTCTGT-3'-induced KC production in serum at 2 mg/kg, sc administered 24 hrs prior to 5'-CTATCTGACGTTCTCTGT-3' challenge measured after 2 hrs by Luminex multiplex assay; type: functional, organism-based; parameters: dose 2 mg/kg; outline: as §3

SMILES: COC1[C@H](n2cnc3c(N)ncnc32)O[C@H](COP(=O)(S)O[C@H]2C(OC)[C@H](n3cnc4c(=O)[nH]c(N)nc43)O[C@@H]2COP(=O)(S)O[C@H]2C[C@H](n3cc(C)c(=O)[nH]c3=O)O[C@@H]2COP(=O)(S)O[C@H]2C[C@H](n3ccc(N)nc3=O)O[C@@H]2COP(=O)(S)O[C@H]2C[C@H](n3cc(C)c(=O)[nH]c3=O)O[C@@H]2COP(=O)(S)O[C@H]2C[C@H](n3cnc4c(N)ncnc43)O[C@@H]2COP(=O)(S)O[C@H]2C[C@H](n3cc(C)c(=O)[nH]c3=O)O[C@@H]2COP(=O)(S)O[C@H]2C[C@H](n3ccc(N)nc3=O)O[C@@H]2CO)[C@H]1OP(=O)(S)OC[C@H]1O[C@@H](n2ccc(N)nc2=O)C[C@@H]1OP(=O)(S)OC[C@H]1O[C@@H](n2ccc(N)nc2=O)C[C@@H]1OP(=O)(S)OC[C@H]1O[C@@H](n2cc(C)c(=O)[nH]c2=O)C[C@@H]1OP(=O)(S)OC[C@H]1O[C@@H](n2cc(C)c(=O)[nH]c2=O)C[C@@H]1OP(=O)(S)OC[C@H]1O[C@@H](n2ccc(N)nc2=O)C[C@@H]1OP(=O)(S)OC[C@H]1O[C@@H](n2cc(C)c(=O)[nH]c2=O)C[C@@H]1OP(=O)(S)OC[C@H]1O[C@@H](n2ccc(N)nc2=O)C[C@@H]1OP(=O)(S)OC[C@H]1O[C@@H](n2cc(C)c(=O)[nH]c2=O)C[C@@H]1OP(=O)(S)OC[C@H]1O[C@@H](n2cnc3c(=O)[nH]c(N)nc32)C[C@@H]1OP(=O)(S)OC[C@H]1O[C@@H](n2cc(C)c(=O)[nH]c2=O)C[C@@H]1O (some centres not stated)
- Activity [1]: inactive
- Activity [2]: inactive

SMILES: Cc1cn([C@H]2C[C@H](OP(=O)(S)OC[C@H]3O[C@@H](n4ccc(N)nc4=O)C[C@@H]3OP(=O)(S)OC[C@H]3O[C@@H](n4cc(C)c(=O)[nH]c4=O)C[C@@H]3OP(=O)(S)OC[C@H]3O[C@@H](n4cc(C)c(=O)[nH]c4=O)C[C@@H]3OP(=O)(S)OC[C@H]3O[C@@H](n4ccc(N)nc4=O)C[C@@H]3OP(=O)(S)OC[C@H]3O[C@@H](n4cc(C)c(=O)[nH]c4=O)C[C@@H]3OP(=O)(S)OC[C@H]3O[C@@H](n4ccc(N)nc4=O)C[C@@H]3OP(=O)(S)OC[C@H]3O[C@@H](n4cc(C)c(=O)[nH]c4=O)C[C@@H]3OP(=O)(S)OC[C@H]3O[C@@H](n4cnc5c(=O)[nH]c(N)nc54)C[C@@H]3OP(=O)(S)OC[C@H]3O[C@@H](n4cc(C)c(=O)[nH]c4=O)C[C@@H]3O)[C@@H](COP(=O)(S)O[C@H]3C[C@H](n4cnc5c(N)ncnc54)O[C@@H]3COP(=O)(S)O[C@H]3C[C@H](n4cnc5c(=O)[nH]c(N)nc54)O[C@@H]3COP(=O)(S)O[C@H]3C[C@H](n4cc(C)c(=O)[nH]c4=O)O[C@@H]3COP(=O)(S)O[C@H]3C[C@H](n4ccc(N)nc4=O)O[C@@H]3COP(=O)(S)O[C@H]3C[C@H](n4cc(C)c(=O)[nH]c4=O)O[C@@H]3COP(=O)(S)O[C@H]3C[C@H](n4cnc5c(N)ncnc54)O[C@@H]3COP(=O)(S)O[C@H]3C[C@H](n4cc(C)c(=O)[nH]c4=O)O[C@@H]3COP(=O)(S)O[C@H]3C[C@H](n4ccc(N)nc4=O)O[C@@H]3CO)O2)c(=O)nc1N (some centres not stated)
- Activity [3]: inactive
- Activity [4]: inactive
- Activity [5]: inactive
- Activity [6]: inactive
- Activity [7]: inactive
- Activity [8]: Active
- Activity [9]: Active
- Activity [10]: Active
- Activity [11]: Active
- Activity [12]: Active
